Where two headings read alike, the source gives them in different places. Blank lines part the entries; values can stand above or below the compound they belong to.
Experiments:
[1] = test system: Irg1-KO RAW264.7 cells; assay: SDH inhibition, succinate and 5hmC in LPS-stimulated Irg1-KO macrophages; assay type: cell-based, mouse; conditions: 3-NPA 1 mM, LPS-stimulated Irg1-KO RAW264.7
[2] = test system: peritoneal leukocytes; assay: Genomic 5hmC and 5mC in peritoneal leukocytes after i.p. ITA, LC-MS/MS; assay type: in vivo, mouse; conditions: 50 mg/kg ITA i.p. prior to LPS 25 mg/kg
[3] = test system: bone marrow-derived macrophages (BMDMs); assay: Global 5hmC quantification by LC-MS/MS in BMDMs; assay type: cell-based, mouse; conditions: 0.5 mM OI or increased concentrations of ITA, 8 hours; for Reduction of global 5hmC: Tet2^+/+ BMDMs; for Effect on global 5hmC: Tet2^−/− BMDMs
[4] = test system: HEK293T cells overexpressing TET3; assay: Global 5hmC by dot-blot and LC-MS/MS in TET3-overexpressing cells; assay type: cell-based
Procedure, shortened: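 For dot-blot, genomic DNA was spotted on nitrocellulose, UV-crosslinked for 20 min, blocked in 5% milk, probed with anti-5hmC overnight at 4°C and HRP secondary, then scanned. Global 5hmC was also measured by LC-MS/MS, mean with S.D. of 3 independent experiments.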

[5] = biological target: T1, mTET2^CD (Mus musculus, UniProt Q4JK59); assay type: biochemical; conditions: for Inhibition of mTET2^CD activity in presence of excess α-KG: fixed concentration of inhibitor, variable α-KG
T1 sequence (Q4JK59 1042-1912 limits assumed): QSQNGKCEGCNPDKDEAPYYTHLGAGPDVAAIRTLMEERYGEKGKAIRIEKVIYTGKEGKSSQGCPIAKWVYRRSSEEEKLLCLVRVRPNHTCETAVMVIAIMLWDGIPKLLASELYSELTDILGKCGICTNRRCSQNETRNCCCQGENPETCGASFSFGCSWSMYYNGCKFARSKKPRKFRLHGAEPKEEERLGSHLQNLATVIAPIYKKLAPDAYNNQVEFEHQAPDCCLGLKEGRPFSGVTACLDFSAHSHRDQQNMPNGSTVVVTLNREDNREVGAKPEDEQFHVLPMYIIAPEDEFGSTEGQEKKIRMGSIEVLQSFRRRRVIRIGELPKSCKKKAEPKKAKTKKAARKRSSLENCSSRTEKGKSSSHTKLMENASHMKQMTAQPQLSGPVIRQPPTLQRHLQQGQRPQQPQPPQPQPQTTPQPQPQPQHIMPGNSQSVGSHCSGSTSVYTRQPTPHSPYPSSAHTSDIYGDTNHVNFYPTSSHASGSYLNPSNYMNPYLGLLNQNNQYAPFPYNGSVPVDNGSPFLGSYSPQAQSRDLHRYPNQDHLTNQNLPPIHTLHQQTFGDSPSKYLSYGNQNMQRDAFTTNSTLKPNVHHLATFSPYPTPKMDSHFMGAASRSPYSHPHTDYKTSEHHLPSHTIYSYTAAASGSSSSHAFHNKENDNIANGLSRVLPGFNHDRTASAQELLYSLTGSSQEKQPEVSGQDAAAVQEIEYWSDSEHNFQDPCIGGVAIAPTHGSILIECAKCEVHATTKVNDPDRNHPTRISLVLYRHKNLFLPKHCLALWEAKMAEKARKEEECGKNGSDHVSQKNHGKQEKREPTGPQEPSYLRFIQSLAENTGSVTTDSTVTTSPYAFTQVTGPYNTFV

[6] = biological target: recombinant human TET2^CD (Homo sapiens, UniProt Q6N021); assay: Saturation transfer difference; assay type: binding
Procedure, shortened: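 Spectra were run at 25°C, 700 MHz, cryoprobe, carrier on water. A 3-s saturation used a 50-ms EBurp2 pulse (0.75 ppm bandwidth) centred at 0.8 ppm for difference or −40 ppm for reference spectra.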

[7] = test system: RAW264.7 cells; assay: qRT-PCR of LPS-induced genes; assay type: cell-based, mouse
Procedure, shortened: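 Alternatively, cells got LPS for 2 h, then OI for 2 h, or LPS plus dimethyl-α-KG (0.5, 1, 2 mM). mRNA was measured by qRT-PCR with β-actin as housekeeping control. Nfkbiz data are means with S.D. of 3 independent experiments.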

[8] = test system: TET2^CD mutant, i.e. R1896M or S1898F; assay: STD NMR binding to TET2^CD mutants; set-up: species or system human
[9] = test system: LPS-induced sepsis; assay: Mouse model of LPS-induced sepsis; assay type: in vivo; conditions: Tet2^−/− mice
[10] = test system: RAW264.7 mouse macrophages; assay: Intracellular ITA accumulation by LC-MS/MS; assay type: cell-based; conditions: RAW264.7, dose-dependent
[11] = test system: HEK293T cells overexpressing mTET2^CD; assay: Global 5hmC by immunofluorescence in TET2-overexpressing cells; assay type: cell-based; conditions: for Effect on 5hmC: HEK293T overexpressing mTET2^CD
Procedure, shortened: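 TET2-overexpressing HEK293T cells were treated with OI alone or with rising amounts of dimethyl-α-KG. 5hmC immunofluorescence: Triton X-100 permeabilization, 2 N HCl denaturation for 30 min, Tris pH 8.5 neutralization, BSA block, anti-5hmC overnight at 4°C, fluorescent secondary, DAPI counterstain. Two independent experiments.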

[12] = test system: Tet2^+/+ BMDMs; assay: 5hmC mapping by hMeDIP-seq in BMDMs; assay type: cell-based, mouse; conditions: 0.5 mM OI, 8 hours
[13] = test system: TET2-overexpressing HEK293T cells; assay: Global histone methylation markers by western blot; assay type: cell-based
[14] = test system: RAW264.7 cells; assay: Genomic 5hmC by IF staining in LPS-treated macrophages; assay type: cell-based, mouse; conditions: LPS 12 hours then 1 mM for 12 hours
Procedure, shortened: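 RAW264.7 cells (DMEM, 10% FBS) were challenged with LPS for 12 h, then given dimethyl-α-KG (1 mM) for 12 h. Cells were permeabilized with 0.3% Triton X-100 for 15 min, DNA denatured with 2 N HCl for 30 min, and neutralized with 100 mM Tris-HCl pH 8.5. Staining used 3% BSA block, anti-5hmC at 4°C overnight, Alexa Fluor 594 secondary for 1 h, and DAPI, then fluorescence microscopy.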

Compound: O=C(O)CC[N+](=O)[O-] [3-NPA, 3-nitropropionic acid]
Effect on global 5hmC [1]: little effect | Intracellular accumulation of succinate [1]: ≤ 1.5 mM

Compound: C=C(CC(=O)O)C(=O)O [ITA, itaconic acid]
5mC in peritoneal leukocytes [2]: unaffected | Reduction of 5hmC in peritoneal leukocytes ([2]; 2 hours post LPS): ≤ 36% | Reduction of global 5hmC [3]: ≤ 95% | Effect on global 5hmC [3]: little effect | Effect on global 5hmC [4]: decreased global 5hmC | IC50 [5]: 171 µM | Inhibition of mTET2^CD activity in presence of excess α-KG [5]: overcome dose-dependently by excess α-KG | Binding to recombinant human TET2^CD (STD NMR) [6]: bound directly | ITA-TET2^CD binding in presence of α-KG (STD NMR) ([6]; competition with α-KG): blocked by α-KG | Suppression of LPS-induced chemokine and cytokine genes upon Tet2 deletion ([7]; unmodified ITA 3 mM, Tet2-WT vs Tet2-KO): completely abolished by Tet2 deletion | Binding to TET2^CD mutants R1896M or S1898F (STD NMR) [8]: abolish the binding | Anti-inflammatory and protective effects [9]: not observed | Time to intracellular accumulation of ITA [10]: < 30 s

Inhibition of mTET2^CD activity in presence of excess α-KG [5]: overcome dose-dependently by excess α-KG
Compound: O=C(O)CC[C@H](O)C(=O)O [L-2-HG]

Compound: C=C(CC(=O)OCCCCCCCC)C(=O)O [OI, octyl-ITA]
Effect on 5hmC [11]: dose-dependently reduced 5hmC | Reduction of global 5hmC [3]: ≤ 95% | Effect on global 5hmC [3]: little effect | Effect on global 5hmC [4]: decreased global 5hmC | 5hmC by hMeDIP-seq [12]: decreased 5hmC at both promoters and intragenic regions | Effect on global histone methylation [13]: no detectable effect | Nfkbiz mRNA expression ([7]; LPS-stimulated Tet2-KO cells): failed to affect | LPS-induced mRNA expression of Nfkbiz, Il-6, Cxcl9/10/11 ([7]; Tet2-WT, LPS 2 hours then OI 2 hours): hindered | Time to intracellular accumulation of ITA [10]: < 30 s

Compound: CCCCCCCCOC(=O)[C@@H](O)CCC(=O)O [Octyl-L-2HG]
Effect on 5hmC [11]: dose-dependently reduced 5hmC

Compound: COC(=O)CCC(=O)C(=O)OC [dimethyl-α-KG]
Effect on OI-induced 5hmC reduction ([11]; increasing amount, together with OI): reversed | Nfkbiz mRNA ([7]; LPS-stimulated Tet2-WT but not Tet2-KO cells): further increase | Effect on 5hmC in LPS-treated cells [14]: restored 5hmC

IC50 ([5]; read-out: IC50 toward mTET2^CD catalytic activity, 0.1 mM α-KG, 37°C 30 min): > 5000 µM
Compound: O=C(O)/C=C/C(=O)O [fumarate]

Binding to recombinant human TET2^CD (STD NMR) [6]: not
Compound: NC(=O)CC[C@H](N)C(=O)O [glutamine]

Binding to TET2^CD R1896M mutant (STD NMR) ([8]; R1896M mutation, not S1898F): weakens the binding
Compound: α-ketoglutarate [α-KG]

Reference: PMC9305987 (Nature cell biology, 2022)
